Measured values reported in ChEMBL document CHEMBL5724801, “EUbOPEN Chemogenomics Library - Multiplex” (2024).
“And” between values parts separate entries of the source, which are not always exact repeats. Equal values may be shown once.

Tested on: Fibroblast
Assay: Multiplex assay against human fibroblast
Format: toxicity, cell-based
Method in brief: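 Phenotypes for tubulin, mitochondrial mass and membrane permeability are expressed as per cents of healthy-nucleus cells. Cells were stained live at seeding with Hoechst33342, BioTracker Green Microtubule Cytoskeleton Dye, MitoTracker Red and Annexin V Alexa Fluor 680, then imaged after compound addition on a CQ1 microscope at 37°C and 5% CO2. Machine-learning gating in CellPathfinder separated Hoechst high-intensity objects from normal cells, divided normal cells by nuclear state (healthy, pyknosed, fragmented) and divided pyknosed cells into mitotic or apoptotic.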

[1] = 12 h, 1 µM, compound concentration 1 uM
[2] = 12 h, 10 µM, compound concentration 10 uM
[3] = 24 h, 1 µM, compound concentration 1 uM
[4] = 24 h, 10 µM, compound concentration 10 uM
[5] = 48 h, 1 µM, compound concentration 1 uM
[6] = 48 h, 10 µM, compound concentration 10 uM

CN(C)C/C=C/C(=O)Nc1ccc(C(=O)N2CCCC(Nc3ncc(Cl)c(-c4c[nH]c5ccccc45)n3)C2)cc1 (centres undefined)
Population Apoptotic (%) [1]: 48% and 46% | Population Fragmented Nuclei (%) [1]: 15% and 21% | Population Healthy Nuclei (%) [1]: 64% and 53% | Population Hoechst High Intensity Objects (%) [1]: 2% and 6% | Population Membrane Permeable-Phenotype (%) [1]: 2% and 3% | Population Mitochondria Different-Phenotype (%) [1]: 11% and 13% | Population Mitotic Cells (%) [1]: 51% and 53% | Population Normal (%) [1]: 97% and 93% | Population Pyknosed Nuclei (%) [1]: 19% and 25% | Population Tubulin-Different-Phenotype (%) [1]: 40% | Total Cell Count [1]: 152 and 182 | Population Apoptotic (%) [2]: 59% and 48% | Population Fragmented Nuclei (%) [2]: 18% and 23% | Population Healthy Nuclei (%) [2]: 53% and 41% | Population Hoechst High Intensity Objects (%) [2]: 4% and 8% | Population Mitochondria Different-Phenotype (%) [2]: 37% and 19% | Population Mitotic Cells (%) [2]: 40% and 51% | Population Normal (%) [2]: 95% and 91% | Population Pyknosed Nuclei (%) [2]: 27% and 35% | Population Tubulin-Different-Phenotype (%) [2]: 77% and 58% | Total Cell Count [2]: 140 and 147 | Population Apoptotic (%) [3]: 68% and 37% | Population Fragmented Nuclei (%) [3]: 25% and 26% | Population Healthy Nuclei (%) [3]: 48% and 49% | Population Hoechst High Intensity Objects (%) [3]: 7% | Population Membrane Permeable-Phenotype (%) [3]: 2% and 10% | Population Mitochondria Different-Phenotype (%) [3]: 7% and 10% | Population Mitotic Cells (%) [3]: 31% and 62% | Population Normal (%) [3]: 92% | Population Pyknosed Nuclei (%) [3]: 26% and 23% | Population Tubulin-Different-Phenotype (%) [3]: 40% and 54% | Total Cell Count [3]: 155 and 181 | Population Apoptotic (%) [4]: 65% and 47% | Population Fragmented Nuclei (%) [4]: 13% and 30% | Population Healthy Nuclei (%) [4]: 49% and 42% | Population Hoechst High Intensity Objects (%) [4]: 2% and 6% | Population Membrane Permeable-Phenotype (%) [4]: 0% and 5% | Population Mitochondria Different-Phenotype (%) [4]: 52% and 35% | Population Mitotic Cells (%) [4]: 34% and 52% | Population Normal (%) [4]: 97% and 93% | Population Pyknosed Nuclei (%) [4]: 37% and 27% | Population Tubulin-Different-Phenotype (%) [4]: 84% and 72% | Total Cell Count [4]: 119 and 149 | Population Apoptotic (%) [5]: 63% and 60% | Population Fragmented Nuclei (%) [5]: 33% and 35% | Population Healthy Nuclei (%) [5]: 36% and 40% | Population Hoechst High Intensity Objects (%) [5]: 10% and 8% | Population Membrane Permeable-Phenotype (%) [5]: 2% and 8% | Population Mitochondria Different-Phenotype (%) [5]: 20% and 25% | Population Mitotic Cells (%) [5]: 36% and 40% | Population Normal (%) [5]: 90% and 91% | Population Pyknosed Nuclei (%) [5]: 30% and 24% | Population Tubulin-Different-Phenotype (%) [5]: 48% and 68% | Total Cell Count [5]: 150 and 158 | Population Apoptotic (%) [6]: 77% and 68% | Population Fragmented Nuclei (%) [6]: 28% and 27% | Population Healthy Nuclei (%) [6]: 20% and 41% | Population Hoechst High Intensity Objects (%) [6]: 14% and 13% | Population Membrane Permeable-Phenotype (%) [6]: 0% and 17% | Population Mitochondria Different-Phenotype (%) [6]: 55% and 29% | Population Mitotic Cells (%) [6]: 22% and 31% | Population Normal (%) [6]: 85% and 86% | Population Pyknosed Nuclei (%) [6]: 51% and 30% | Population Tubulin-Different-Phenotype (%) [6]: 66% and 80% | Total Cell Count [6]: 103 and 130

CN1C[C@H](C(=O)N[C@]2(C)O[C@@]3(O)[C@@H]4CCCN4C(=O)[C@H](Cc4ccccc4)N3C2=O)C[C@@H]2c3cccc4[nH]cc(c34)C[C@H]21.CS(=O)(=O)O [DIHYDROERGOTAMINE MESYLATE]
Population Apoptotic (%) [1]: 25% and 47% | Population Fragmented Nuclei (%) [1]: 13% and 32% | Population Healthy Nuclei (%) [1]: 70% and 51% | Population Hoechst High Intensity Objects (%) [1]: 1% and 7% | Population Membrane Permeable-Phenotype (%) [1]: 1% and 6% | Population Mitochondria Different-Phenotype (%) [1]: 1% and 5% | Population Mitotic Cells (%) [1]: 75% and 52% | Population Normal (%) [1]: 98% and 92% | Population Pyknosed Nuclei (%) [1]: 16% | Population Tubulin-Different-Phenotype (%) [1]: 23% and 31% | Total Cell Count [1]: 127 and 155 | Population Apoptotic (%) [2]: 57% and 31% | Population Fragmented Nuclei (%) [2]: 27% and 33% | Population Healthy Nuclei (%) [2]: 65% and 45% | Population Hoechst High Intensity Objects (%) [2]: 0% and 8% | Population Membrane Permeable-Phenotype (%) [2]: 0% and 2% | Population Mitochondria Different-Phenotype (%) [2]: 5% and 0% | Population Mitotic Cells (%) [2]: 42% and 68% | Population Normal (%) [2]: 100% and 91% | Population Pyknosed Nuclei (%) [2]: 7% and 21% | Total Cell Count [2]: 92 and 114 | Population Apoptotic (%) [3]: 38% and 47% | Population Fragmented Nuclei (%) [3]: 14% and 30% | Population Healthy Nuclei (%) [3]: 75% and 56% | Population Hoechst High Intensity Objects (%) [3]: 1% and 4% | Population Membrane Permeable-Phenotype (%) [3]: 0% and 7% | Population Mitochondria Different-Phenotype (%) [3]: 0% and 3% | Population Mitotic Cells (%) [3]: 61% and 52% | Population Normal (%) [3]: 98% and 95% | Population Pyknosed Nuclei (%) [3]: 10% and 13% | Population Tubulin-Different-Phenotype (%) [3]: 18% and 50% | Total Cell Count [3]: 130 and 149 | Population Apoptotic (%) [4]: 55% and 31% | Population Fragmented Nuclei (%) [4]: 17% and 35% | Population Healthy Nuclei (%) [4]: 72% and 43% | Population Hoechst High Intensity Objects (%) [4]: 1% and 5% | Population Membrane Permeable-Phenotype (%) [4]: 0% and 6% | Population Mitochondria Different-Phenotype (%) [4]: 1% and 0% | Population Mitotic Cells (%) [4]: 44% and 68% | Population Normal (%) [4]: 98% and 94% | Population Pyknosed Nuclei (%) [4]: 10% and 20% | Total Cell Count [4]: 89 and 113 | Population Apoptotic (%) [5]: 57% and 53% | Population Fragmented Nuclei (%) [5]: 20% and 38% | Population Healthy Nuclei (%) [5]: 68% and 50% | Population Hoechst High Intensity Objects (%) [5]: 1% and 5% | Population Membrane Permeable-Phenotype (%) [5]: 0% and 6% | Population Mitochondria Different-Phenotype (%) [5]: 2% and 6% | Population Mitotic Cells (%) [5]: 42% and 46% | Population Normal (%) [5]: 98% and 94% | Population Pyknosed Nuclei (%) [5]: 10% and 11% | Population Tubulin-Different-Phenotype (%) [5]: 30% and 48% | Total Cell Count [5]: 134 and 139 | Population Apoptotic (%) [6]: 63% and 76% | Population Fragmented Nuclei (%) [6]: 21% and 44% | Population Healthy Nuclei (%) [6]: 65% and 44% | Population Hoechst High Intensity Objects (%) [6]: 3% | Population Membrane Permeable-Phenotype (%) [6]: 1% and 11% | Population Mitochondria Different-Phenotype (%) [6]: 3% and 5% | Population Mitotic Cells (%) [6]: 36% and 23% | Population Normal (%) [6]: 96% | Population Pyknosed Nuclei (%) [6]: 12% and 10% | Population Tubulin-Different-Phenotype (%) [6]: 20% and 55% | Total Cell Count [6]: 91 and 126
